# ChEMBL document CHEMBL3244388, “Synthesis and antihypertensive activity of 2-benzamido-1,2,3,4,6,7,12,12b-octahydroindolo[2,3-a]quinolizines” (J Med Chem, 1979)
# Active and inactive are the calls of the source. The rule behind the calls is not given here.
# Columns and labels:
# Rattus norvegicus [1] = experiment: Antihypertensive activity in spontaneous hypertensive rat assessed as change in systolic blood pressure at 50 mg/kg, po […] measured 2 hrs post last dose on day 3 by tail-cuff method relative to vehicle-treated control; assay type: functional, Artery
# Method in brief: (§1)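 Spontaneously hypertensive rats, pre-trained for 2 weeks; animals with baseline below 175 mmHg excluded. Oral dosing at 0 h on days 1, 2 and 3, six rats per group. After warming (20 min, 40 °C), systolic pressure was read by tail-cuff with microphone, 3–5 readings averaged. Readings at 0 h on days 1 and 3 and 2 h post-dose on day 3 were compared with 0-h controls by paired t test; a drop over 15 mmHg counted as active.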
# Rattus norvegicus [2] = experiment: Antihypertensive activity in spontaneous hypertensive rat assessed as change in systolic blood pressure at 25 mg/kg, po administered […] measured 2 hrs post last dose on day 3 by tail-cuff method relative to vehicle-treated control; assay type: functional, Artery; method in brief: as §1
# Rattus norvegicus [3] = experiment: Antihypertensive activity in spontaneous hypertensive rat assessed as change in systolic blood pressure at 10 mg/kg, po […] measured 2 hrs post last dose on day 3 by tail-cuff method […]; assay type: functional, Artery; method in brief: as §1
# Rattus norvegicus [4] = experiment: Antihypertensive activity in spontaneous hypertensive rat assessed as change in systolic blood pressure at 5 mg/kg, po administered […] measured 2 hrs post last dose on day 3 by tail-cuff method relative to vehicle-treated control; assay type: functional, Artery; method in brief: as §1
# Felis catus = species: Felis catus; experiment: Inhibition of cat spleen alpha-adrenergic receptor; assay type: tissue-based
# Canis familiaris = experiment: Inhibition of alpha-adrenergic receptor in iv dosed dog; assay type: functional, organism-based; conditions: Canis lupus familiaris
# Rattus norvegicus [5] = experiment: Toxicity in spontaneous hypertensive rat assessed as mortality at 50 mg/kg, po administered on […] measured 2 hrs post last dose on day 3; assay type: organism-based; parameters: dose 50 mg/kg, route oral; conditions: in vivo
# Method in brief: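 Genetically spontaneously hypertensive rats, each trained for 2 weeks to set baseline; animals below 175 mmHg were excluded. Groups of six were dosed orally at 0 h on days 1, 2 and 3. Systolic pressure was read by indirect tail-cuff after 20 min conditioning at 40 °C, 3–5 readings averaged, at 0 h on days 1 and 3 and 2 h post-dose on day 3.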
# Rattus norvegicus [6] = experiment: Antihypertensive activity in spontaneous hypertensive rat assessed as change in systolic blood pressure at 15 mg/kg, po […] measured 2 hrs post last dose on day 3 by tail-cuff method relative to vehicle-treated control; assay type: functional, Artery; method in brief: as §1
Structure (SMILES),Activity (Rattus norvegicus [1]),Activity (Rattus norvegicus [2]),also measured
Cl.O=C(N[C@@H]1CCN2CCc3c([nH]c4ccccc34)[C@@H]2C1)c1ccc([N+](=O)[O-])cc1,15 mmHg,,
c1ccc(NC2CCN3CCc4c([nH]c5ccccc45)[C@@H]3C2)cc1 (stereo partly drawn),,-25 mmHg,
CN(C(=O)c1ccccc1Cl)C1CCN2CCc3c([nH]c4ccccc34)[C@@H]2C1 (stereo partly drawn),,-13 mmHg,
Cc1ccc(C(=O)N[C@@H]2CCN3CCc4c([nH]c5ccccc45)[C@@H]3C2)cc1,-18 mmHg,,
Cc1ccc(C(=O)N[C@H]2CCN3CCc4c([nH]c5ccccc45)[C@@H]3C2)cc1,,-32 mmHg,
CN(C(=O)c1ccccc1)[C@@H]1CCN2CCc3c([nH]c4ccccc34)[C@@H]2C1,-103 mmHg,,Activity (Rattus norvegicus [3]): -41 mmHg; Activity (Rattus norvegicus [4]): -19 mmHg; inhibition (Felis catus): Active; inhibition (Canis familiaris): Active
CCCNC1CCN2CCc3c([nH]c4ccccc34)[C@@H]2C1 (stereo partly drawn),27 mmHg,,
O=C(N[C@@H]1CCN2CCc3c([nH]c4ccccc34)[C@@H]2C1)c1ccc(Cl)cc1,-3 mmHg,,
O=C(Nc1ccccc1)N[C@@H]1CCN2CCc3c([nH]c4ccccc34)[C@@H]2C1,-22 mmHg,,
Cc1ccccc1C(=O)N(C)C1CCN2CCc3c([nH]c4ccccc34)[C@@H]2C1 (stereo partly drawn),-44 mmHg,,
CCCN(C(=O)c1ccccc1)C1CCN2CCc3c([nH]c4ccccc34)[C@@H]2C1 (stereo partly drawn),-16 mmHg,,
O=C(N[C@@H]1CCN2CCc3c([nH]c4ccccc34)[C@@H]2C1)c1ccccc1Br,-24 mmHg,,
CN(C#N)[C@@H]1CCN2CCc3c([nH]c4ccccc34)[C@@H]2C1,-51 mmHg,,Activity (Rattus norvegicus [5]): Toxic
c1ccc(CNC2CCN3CCc4c([nH]c5ccccc45)[C@@H]3C2)cc1 (stereo partly drawn),-53 mmHg,-8 mmHg,
O=C(N[C@@H]1CCN2CCc3c([nH]c4ccccc34)[C@@H]2C1)c1ccccc1,1 mmHg,,
CN(C(=O)c1cccc(F)c1)C1CCN2CCc3c([nH]c4ccccc34)[C@@H]2C1 (stereo partly drawn),-110 mmHg,-76 mmHg,
c1ccc(CCNC2CCN3CCc4c([nH]c5ccccc45)[C@@H]3C2)cc1 (stereo partly drawn),-16 mmHg,,
CN(C(=O)c1ccc(Cl)cc1)C1CCN2CCc3c([nH]c4ccccc34)[C@@H]2C1 (stereo partly drawn),-6 mmHg,,
CCn1c2c(c3ccccc31)CCN1CCC(NC)C[C@@H]21 (stereo partly drawn),-30 mmHg,,
CN(C(=O)c1cccc(Cl)c1)C1CCN2CCc3c([nH]c4ccccc34)[C@@H]2C1 (stereo partly drawn),-79 mmHg,-54 mmHg,
CN(C(=O)c1cccc(C(F)(F)F)c1)C1CCN2CCc3c([nH]c4ccccc34)[C@@H]2C1 (stereo partly drawn),-48 mmHg,-56 mmHg,inhibition (Felis catus): Active; inhibition (Canis familiaris): Active
O=C(N[C@@H]1CCN2CCc3c([nH]c4ccccc34)[C@@H]2C1)c1cccc(C(F)(F)F)c1,-3 mmHg,,
COc1ccc(C(=O)N(C)[C@@H]2CCN3CCc4c([nH]c5ccccc45)[C@@H]3C2)cc1,-50 mmHg,-72 mmHg,Activity (Rattus norvegicus [3]): -86 mmHg; Activity (Rattus norvegicus [4]): -53 mmHg; inhibition (Felis catus): Active; inhibition (Canis familiaris): Active
O=C(NC1CCN2CCc3c([nH]c4ccccc34)[C@@H]2C1)c1ccco1 (stereo partly drawn),0 mmHg,,
Cc1cccc(C(=O)N[C@H]2CCN3CCc4c([nH]c5ccccc45)[C@@H]3C2)c1,,-53 mmHg,

Structure (SMILES),Activity (Rattus norvegicus [1]),Activity (Rattus norvegicus [2]),also measured
COc1cc(C(=O)N[C@@H]2CCN3CCc4c([nH]c5ccccc45)[C@@H]3C2)cc(OC)c1OC,,-25 mmHg,
c1ccc2c3c([nH]c2c1)[C@@H]1CC(NC2CC2)CCN1CC3 (stereo partly drawn),-25 mmHg,,
COc1ccc(C(=O)N[C@@H]2CCN3CCc4c([nH]c5ccccc45)[C@@H]3C2)cc1,,10 mmHg,
O=C(Nc1ccccc1)N[C@H]1CCN2CCc3c([nH]c4ccccc34)[C@@H]2C1,,-6 mmHg,
O=C1c2ccccc2CN1[C@@H]1CCN2CCc3c([nH]c4ccccc34)[C@@H]2C1,2 mmHg,,
Cc1cccc(C(=O)N[C@@H]2CCN3CCc4c([nH]c5ccccc45)[C@@H]3C2)c1,-49 mmHg,,
CCNC1CCN2CCc3c([nH]c4ccccc34)[C@@H]2C1 (stereo partly drawn),-4 mmHg,,
CNC1CCN2CCc3c([nH]c4ccccc34)[C@@H]2C1 (stereo partly drawn),-18 mmHg,,
O=C(N[C@@H]1CCN2CCc3c([nH]c4ccccc34)[C@@H]2C1)c1ccc(F)cc1,,-24 mmHg,
CCN(C(=O)c1ccccc1)C1CCN2CCc3c([nH]c4ccccc34)[C@@H]2C1 (stereo partly drawn),-83 mmHg,-92 mmHg,
Nc1ccc(C(=O)N[C@@H]2CCN3CCc4c([nH]c5ccccc45)[C@@H]3C2)cc1,-31 mmHg,,
O=C(N[C@@H]1CCN2CCc3c([nH]c4ccccc34)[C@@H]2C1)c1ccc2c(c1)OCO2,-52 mmHg,,
NC1CCN2CCc3c([nH]c4ccccc34)[C@@H]2C1 (stereo partly drawn),,-9.5 mmHg,
O=C(N[C@H]1CCN2CCc3c([nH]c4ccccc34)[C@@H]2C1)c1ccccc1Br,18 mmHg,,
Cl.O=C(NC1CCN(CCc2c[nH]c3ccccc23)CC1)c1ccccc1 [INDORAMIN HYDROCHLORIDE],-79 mmHg,,
COc1cccc(C(=O)N[C@@H]2CCN3CCc4c([nH]c5ccccc45)[C@@H]3C2)c1,-18 mmHg,,
CCn1c2c(c3ccccc31)CCN1CCC(N(C)C(=O)c3ccccc3)C[C@@H]21 (stereo partly drawn),-67 mmHg,-63 mmHg,
O=C(c1ccccc1)N(C1CC1)C1CCN2CCc3c([nH]c4ccccc34)[C@@H]2C1 (stereo partly drawn),-26 mmHg,,
O=C(N[C@@H]1CCN2CCc3c([nH]c4ccccc34)[C@@H]2C1)c1ccccc1Cl,-26 mmHg,,
c1ccc(N[C@H]2CCN3CCc4c([nH]c5ccccc45)[C@@H]3C2)cc1,,5.75 mmHg,
CN(C(=O)c1ccc(F)cc1)C1CCN2CCc3c([nH]c4ccccc34)[C@@H]2C1 (stereo partly drawn),-20 mmHg,,
CC(=O)NC1CCN2CCc3c([nH]c4ccccc34)[C@@H]2C1 (stereo partly drawn),-20 mmHg,,
CN(C(=O)c1ccccc1)[C@H]1CCN2CCc3c([nH]c4ccccc34)[C@@H]2C1,,,Activity (Rattus norvegicus [6]): -17 mmHg
Cc1ccccc1C(=O)N[C@@H]1CCN2CCc3c([nH]c4ccccc34)[C@@H]2C1,13 mmHg,,
CN(Cc1ccccc1)[C@@H]1CCN2CCc3c([nH]c4ccccc34)[C@@H]2C1,-54 mmHg,,
